Reference: ChEMBL document CHEMBL3774355, “Quinoxalinone (Part II). Discovery of (Z)-3-(2-(pyridin-4-yl)vinyl)quinoxalinone derivates as potent VEGFR-2 kinase inhibitors” (Bioorg Med Chem, 2016)
pIC50: −log10 of the molar value. Active and inactive are the calls of the source. The rule behind the calls is not given here.

species: Danio rerio; test: Antiangiogenic activity against transgenic zebra fish embryos expressing green fluorescence protein assessed as inhibition of intersegmental vessel formation at 10 to 100 uM after 24 hrs by confocal fluorescence microscopy; assay type: functional, organism-based; details: not given
Summary of the method: (§1)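 Tg(flk1:GFP) embryos, dechorionated one day post-fertilization, 10 per well in 3 mL assay solution with 0.1% PTU added; compounds at 10, 50, 100 µM, 0.2% DMSO as vehicle control, vatalanib as positive control; 28 °C. ISV formation scored by confocal microscopy (50- and 100-fold) after 24 h treatment; repeated at least three times.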

In the case of `O=C(COc1nc2ccccc2nc1/C=C\c1ccncc1)Nc1ccc(Cl)cc1`, the inhibition was “Active”.
For `O=C(Cn1c(=O)c(/C=C\c2ccncc2)nc2ccccc21)Nc1ccc(Cl)cc1`, the inhibition was “Dose-dependent effect”.
In the case of `O=C(Cn1c(=O)c(/C=C\c2ccncc2)nc2ccccc21)Nc1ccc(F)cc1`, the inhibition was “inactive”.
With `O=C(Cn1c(=O)c(/C=C\c2ccncc2)nc2ccccc21)Nc1ccc(Cl)c(Cl)c1` the inhibition was “Dose-dependent effect”.

species: Danio rerio; test: Antiangiogenic activity against transgenic zebra fish embryos expressing green fluorescence protein assessed as inhibition of intersegmental vessel formation at 100 uM after 24 hrs by confocal fluorescence microscopy; assay type: functional, organism-based; details: not given; summary of the method: as §1

For `Cc1nc2ccccc2n(CC(=O)Nc2ccc(Cl)cc2)c1=O`, the inhibition was “Active”.

target: Vascular endothelial growth factor receptor 2 (Homo sapiens) (UniProt P35968); details: at 1 µM
Sequence (P35968 whole entry): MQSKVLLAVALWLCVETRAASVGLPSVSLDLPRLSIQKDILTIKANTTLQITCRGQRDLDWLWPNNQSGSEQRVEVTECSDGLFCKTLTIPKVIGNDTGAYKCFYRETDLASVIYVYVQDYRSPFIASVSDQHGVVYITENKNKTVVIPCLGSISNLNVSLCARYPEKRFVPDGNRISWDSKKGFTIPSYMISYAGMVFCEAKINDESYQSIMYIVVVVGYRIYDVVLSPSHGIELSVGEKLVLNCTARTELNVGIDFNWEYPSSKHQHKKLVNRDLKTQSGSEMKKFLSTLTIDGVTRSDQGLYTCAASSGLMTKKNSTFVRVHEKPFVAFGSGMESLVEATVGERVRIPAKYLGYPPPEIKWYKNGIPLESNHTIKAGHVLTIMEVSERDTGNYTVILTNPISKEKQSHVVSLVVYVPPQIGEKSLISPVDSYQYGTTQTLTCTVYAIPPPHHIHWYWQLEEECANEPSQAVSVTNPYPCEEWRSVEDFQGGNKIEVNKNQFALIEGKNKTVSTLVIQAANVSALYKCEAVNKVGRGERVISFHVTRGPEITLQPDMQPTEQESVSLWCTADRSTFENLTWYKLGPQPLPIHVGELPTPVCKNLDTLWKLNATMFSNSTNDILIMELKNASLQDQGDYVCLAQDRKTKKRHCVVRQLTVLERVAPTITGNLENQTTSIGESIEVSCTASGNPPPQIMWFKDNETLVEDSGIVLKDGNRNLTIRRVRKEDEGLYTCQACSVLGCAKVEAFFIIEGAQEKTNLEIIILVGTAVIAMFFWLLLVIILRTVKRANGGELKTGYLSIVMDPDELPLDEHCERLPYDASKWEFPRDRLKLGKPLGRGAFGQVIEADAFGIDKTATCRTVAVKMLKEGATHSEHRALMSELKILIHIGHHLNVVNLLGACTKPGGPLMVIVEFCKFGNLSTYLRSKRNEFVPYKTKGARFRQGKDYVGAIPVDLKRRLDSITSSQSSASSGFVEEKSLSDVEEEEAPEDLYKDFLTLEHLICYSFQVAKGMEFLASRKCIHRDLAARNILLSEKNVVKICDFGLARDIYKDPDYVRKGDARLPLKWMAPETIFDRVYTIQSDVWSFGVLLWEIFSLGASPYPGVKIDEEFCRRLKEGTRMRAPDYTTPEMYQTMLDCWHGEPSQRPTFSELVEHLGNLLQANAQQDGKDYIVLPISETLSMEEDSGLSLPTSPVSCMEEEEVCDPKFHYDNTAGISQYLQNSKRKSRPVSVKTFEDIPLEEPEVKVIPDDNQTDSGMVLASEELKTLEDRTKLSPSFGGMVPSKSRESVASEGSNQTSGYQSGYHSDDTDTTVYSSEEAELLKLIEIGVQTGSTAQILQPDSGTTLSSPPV

Compared with `O=C(COc1nc2ccccc2nc1/C=C\c1ccncc1)Nc1ccc(Cl)cc1`, `O=C(Cn1c(=O)c(/C=C\c2ccncc2)nc2ccccc21)Nc1ccc(Cl)cc1` is higher in inhibition: 37% for the first, 44% for the second.

First: Cc1nc2ccccc2n(CC(=O)Nc2ccc(Cl)cc2)c1=O
Second: O=C(Cn1c(=O)c(/C=C\c2ccncc2)nc2ccccc21)Nc1ccc(F)cc1
The inhibition of the first is higher: 19% for the first, 6% for the second.

With `O=C(Cn1c(=O)c(/C=C\c2ccncc2)nc2ccccc21)Nc1ccc(Cl)c(Cl)c1` the inhibition was 56%.

tested on: HeLa; test: Cytotoxicity against human HeLa cells assessed as growth inhibition after 24 hrs by MTT assay; assay type: functional, cell-based; details: not given
Summary of the method: (§2)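 Cells seeded at 8000/well in RPMI-1640 with 10% heat-inactivated FBS and left to adhere 10 h. Compound then added in RPMI-1640 with 1% FBS and 0.1% DMSO for 24 h at 37 °C. MTT added for 4 h, formazan dissolved in DMSO, OD read at 590 nm. Inhibition calculated relative to control and zero-setting wells; IC50 derived from inhibition ratios; two experiments in triplicate.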

Going from `Cc1nc2ccccc2n(CC(=O)Nc2ccc(F)cc2)c1=O` to `Cc1nc2ccccc2n(CC(=O)Nc2ccc(Cl)cc2)c1=O`, the pIC50 falls from 4.26 to under 4.00.

`O=C(COc1nc2ccccc2nc1/C=C\c1ccncc1)Nc1ccc(Cl)cc1` and `O=C(Cn1c(=O)c(/C=C\c2ccncc2)nc2ccccc21)Nc1ccc(Cl)cc1` cannot be ordered by pIC50: under 4.00 for the first, under 4.00 for the second.

First: Cc1ccc(NC(=O)COc2nc3ccccc3nc2C)cc1
Second: Cc1ccc(C(=O)Nc2ccc(Cn3c(=O)c(C)nc4ccccc43)cc2)cc1
The pIC50 of the first is higher: 4.13 for the first, under 4.00 for the second.

`O=C(Cn1c(=O)c(/C=C\c2ccncc2)nc2ccccc21)Nc1ccc(F)cc1` and `O=C(Cn1c(=O)c(/C=C\c2ccncc2)nc2ccccc21)Nc1ccc(Cl)c(Cl)c1` cannot be ordered by pIC50: under 4.00 for the first, under 4.00 for the second.

tested on: not listed separately; test: Cytotoxicity against human BEAS2B cells assessed as growth inhibition after 24 hrs by MTT assay; assay type: cell-based; details: BEAS-2B; summary of the method: as §2

`Cc1nc2ccccc2n(CC(=O)Nc2ccc(F)cc2)c1=O` and `Cc1nc2ccccc2n(CC(=O)Nc2ccc(Cl)cc2)c1=O` cannot be ordered by pIC50: under 4.00 for the first, under 4.00 for the second.

`O=C(COc1nc2ccccc2nc1/C=C\c1ccncc1)Nc1ccc(Cl)cc1` and `O=C(Cn1c(=O)c(/C=C\c2ccncc2)nc2ccccc21)Nc1ccc(Cl)cc1` cannot be ordered by pIC50: under 4.00 for the first, under 4.00 for the second.

`Cc1ccc(NC(=O)COc2nc3ccccc3nc2C)cc1` and `Cc1ccc(C(=O)Nc2ccc(Cn3c(=O)c(C)nc4ccccc43)cc2)cc1` cannot be ordered by pIC50: under 4.00 for the first, under 4.00 for the second.

`O=C(Cn1c(=O)c(/C=C\c2ccncc2)nc2ccccc21)Nc1ccc(F)cc1` and `O=C(Cn1c(=O)c(/C=C\c2ccncc2)nc2ccccc21)Nc1ccc(Cl)c(Cl)c1` cannot be ordered by pIC50: under 4.00 for the first, under 4.00 for the second.

tested on: K562; test: Cytotoxicity against human K562 cells assessed as growth inhibition after 24 hrs by MTT assay; assay type: functional, cell-based; details: K562, 24 h; summary of the method: as §2

`Cc1nc2ccccc2n(CC(=O)Nc2ccc(F)cc2)c1=O` and `Cc1nc2ccccc2n(CC(=O)Nc2ccc(Cl)cc2)c1=O` cannot be ordered by pIC50: under 4.00 for the first, under 4.00 for the second.

`O=C(COc1nc2ccccc2nc1/C=C\c1ccncc1)Nc1ccc(Cl)cc1` and `O=C(Cn1c(=O)c(/C=C\c2ccncc2)nc2ccccc21)Nc1ccc(Cl)cc1` are the same in pIC50: 4.30 for the first, 4.30 for the second.

`Cc1ccc(NC(=O)COc2nc3ccccc3nc2C)cc1` and `Cc1ccc(C(=O)Nc2ccc(Cn3c(=O)c(C)nc4ccccc43)cc2)cc1` cannot be ordered by pIC50: under 4.00 for the first, under 4.00 for the second.

`O=C(Cn1c(=O)c(/C=C\c2ccncc2)nc2ccccc21)Nc1ccc(F)cc1` and `O=C(Cn1c(=O)c(/C=C\c2ccncc2)nc2ccccc21)Nc1ccc(Cl)c(Cl)c1` cannot be ordered by pIC50: under 4.00 for the first, under 4.00 for the second.

tested on: not listed separately; test: Cytotoxicity against human PC3 cells assessed as growth inhibition after 24 hrs by MTT assay; assay type: functional, cell-based; details: PC-3, 24 h; summary of the method: as §2

`Cc1nc2ccccc2n(CC(=O)Nc2ccc(F)cc2)c1=O` and `Cc1nc2ccccc2n(CC(=O)Nc2ccc(Cl)cc2)c1=O` cannot be ordered by pIC50: under 4.00 for the first, under 4.00 for the second.

`O=C(COc1nc2ccccc2nc1/C=C\c1ccncc1)Nc1ccc(Cl)cc1` and `O=C(Cn1c(=O)c(/C=C\c2ccncc2)nc2ccccc21)Nc1ccc(Cl)cc1` cannot be ordered by pIC50: under 4.00 for the first, under 4.00 for the second.

`Cc1ccc(NC(=O)COc2nc3ccccc3nc2C)cc1` and `Cc1ccc(C(=O)Nc2ccc(Cn3c(=O)c(C)nc4ccccc43)cc2)cc1` cannot be ordered by pIC50: under 4.00 for the first, under 4.00 for the second.

First: O=C(Cn1c(=O)c(/C=C\c2ccncc2)nc2ccccc21)Nc1ccc(F)cc1
Second: O=C(Cn1c(=O)c(/C=C\c2ccncc2)nc2ccccc21)Nc1ccc(Cl)c(Cl)c1
The pIC50 of the first is higher: 4.22 for the first, under 4.00 for the second. The first is the more potent here.

target: Fibroblast growth factor receptor 1 (Homo sapiens) (UniProt P11362); test: Inhibition of human recombinant FGFR1 at 1 uM after 50 mins by microtiter plate based luciferase reporter gene assay; details: not given
Sequence (P11362 22-822 limits assumed): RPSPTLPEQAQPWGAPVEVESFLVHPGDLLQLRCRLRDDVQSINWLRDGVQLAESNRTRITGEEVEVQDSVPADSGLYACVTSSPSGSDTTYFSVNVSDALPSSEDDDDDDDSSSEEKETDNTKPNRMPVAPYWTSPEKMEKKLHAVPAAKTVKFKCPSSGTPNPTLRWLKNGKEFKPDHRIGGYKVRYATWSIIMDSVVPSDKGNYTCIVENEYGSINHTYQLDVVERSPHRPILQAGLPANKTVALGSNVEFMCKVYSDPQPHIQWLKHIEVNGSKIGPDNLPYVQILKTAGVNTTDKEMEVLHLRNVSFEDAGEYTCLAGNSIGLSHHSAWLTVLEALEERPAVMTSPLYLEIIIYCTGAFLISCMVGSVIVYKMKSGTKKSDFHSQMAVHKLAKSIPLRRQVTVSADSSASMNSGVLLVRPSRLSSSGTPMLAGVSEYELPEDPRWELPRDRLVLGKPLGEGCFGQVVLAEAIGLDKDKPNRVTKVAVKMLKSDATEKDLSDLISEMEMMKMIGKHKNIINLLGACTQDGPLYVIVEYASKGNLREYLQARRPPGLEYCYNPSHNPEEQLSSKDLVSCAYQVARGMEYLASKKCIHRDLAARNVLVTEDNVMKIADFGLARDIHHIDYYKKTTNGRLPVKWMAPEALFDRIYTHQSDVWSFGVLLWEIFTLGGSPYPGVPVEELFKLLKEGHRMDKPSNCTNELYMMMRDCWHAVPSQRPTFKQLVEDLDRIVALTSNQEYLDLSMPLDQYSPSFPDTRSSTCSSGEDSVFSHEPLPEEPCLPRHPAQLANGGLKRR

Compared with `O=C(COc1nc2ccccc2nc1/C=C\c1ccncc1)Nc1ccc(Cl)cc1`, `O=C(Cn1c(=O)c(/C=C\c2ccncc2)nc2ccccc21)Nc1ccc(Cl)cc1` is higher in inhibition: 0% for the first, 5% for the second.

Compared with `Cc1nc2ccccc2n(CC(=O)Nc2ccc(Cl)cc2)c1=O`, `O=C(Cn1c(=O)c(/C=C\c2ccncc2)nc2ccccc21)Nc1ccc(F)cc1` is higher in inhibition: 0% for the first, 2% for the second.

`O=C(Cn1c(=O)c(/C=C\c2ccncc2)nc2ccccc21)Nc1ccc(Cl)c(Cl)c1` showed an inhibition of 8%.

tested on: HUVEC; test: Antiangiogenic activity against HUVEC cells assessed as inhibition of VEGF-induced tube formation after 8 hrs by microscopic analysis; assay type: functional, cell-based; details: Homo sapiens
Summary of the method: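 HUVECs trypsinized and seeded on Matrigel (polymerized 1 h, 37 °C) at 10^5 cells/well, incubated with compound at 0.1, 1 and 10 µg/mL for 8 h at 37 °C in CO2 until tube networks formed; Pazopanib as positive control. Morphology imaged in five random fields per well; experiment repeated 3 times.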

With `O=C(COc1nc2ccccc2nc1/C=C\c1ccncc1)Nc1ccc(Cl)cc1` the inhibition was “Dose-dependent effect”.
In the case of `O=C(Cn1c(=O)c(/C=C\c2ccncc2)nc2ccccc21)Nc1ccc(Cl)cc1`, the inhibition was “Dose-dependent effect”.
For `Cc1nc2ccccc2n(CC(=O)Nc2ccc(Cl)cc2)c1=O`, the inhibition was “Dose-dependent effect”.
For `O=C(Cn1c(=O)c(/C=C\c2ccncc2)nc2ccccc21)Nc1ccc(F)cc1`, the inhibition was “Dose-dependent effect”.
With `O=C(Cn1c(=O)c(/C=C\c2ccncc2)nc2ccccc21)Nc1ccc(Cl)c(Cl)c1` the inhibition was “Dose-dependent effect”.

tested on: not listed separately; test: Cytotoxicity against human 3AO cells assessed as growth inhibition after 24 hrs by MTT assay; assay type: functional, cell-based; details: not given; summary of the method: as §2

Compared with `Cc1nc2ccccc2n(CC(=O)Nc2ccc(F)cc2)c1=O`, `Cc1nc2ccccc2n(CC(=O)Nc2ccc(Cl)cc2)c1=O` is higher in pIC50: under 4.00 for the first, 4.40 for the second.

`O=C(COc1nc2ccccc2nc1/C=C\c1ccncc1)Nc1ccc(Cl)cc1` and `O=C(Cn1c(=O)c(/C=C\c2ccncc2)nc2ccccc21)Nc1ccc(Cl)cc1` cannot be ordered by pIC50: under 4.00 for the first, under 4.00 for the second.

`Cc1ccc(NC(=O)COc2nc3ccccc3nc2C)cc1` and `Cc1ccc(C(=O)Nc2ccc(Cn3c(=O)c(C)nc4ccccc43)cc2)cc1` cannot be ordered by pIC50: under 4.00 for the first, under 4.00 for the second.

`O=C(Cn1c(=O)c(/C=C\c2ccncc2)nc2ccccc21)Nc1ccc(F)cc1` and `O=C(Cn1c(=O)c(/C=C\c2ccncc2)nc2ccccc21)Nc1ccc(Cl)c(Cl)c1` cannot be ordered by pIC50: under 4.00 for the first, under 4.00 for the second.

tested on: MCF7; test: Cytotoxicity against human MCF7 cells assessed as growth inhibition after 24 hrs by MTT assay; assay type: functional, cell-based; details: MCF7, 24 h; summary of the method: as §2

`Cc1nc2ccccc2n(CC(=O)Nc2ccc(F)cc2)c1=O` and `Cc1nc2ccccc2n(CC(=O)Nc2ccc(Cl)cc2)c1=O` cannot be ordered by pIC50: under 4.00 for the first, under 4.00 for the second.

`O=C(COc1nc2ccccc2nc1/C=C\c1ccncc1)Nc1ccc(Cl)cc1` and `O=C(Cn1c(=O)c(/C=C\c2ccncc2)nc2ccccc21)Nc1ccc(Cl)cc1` cannot be ordered by pIC50: under 4.00 for the first, under 4.00 for the second.

`Cc1ccc(NC(=O)COc2nc3ccccc3nc2C)cc1` and `Cc1ccc(C(=O)Nc2ccc(Cn3c(=O)c(C)nc4ccccc43)cc2)cc1` cannot be ordered by pIC50: under 4.00 for the first, under 4.00 for the second.

`O=C(Cn1c(=O)c(/C=C\c2ccncc2)nc2ccccc21)Nc1ccc(F)cc1` and `O=C(Cn1c(=O)c(/C=C\c2ccncc2)nc2ccccc21)Nc1ccc(Cl)c(Cl)c1` are within 0.2 log units of each other in pIC50: 4.31 for the first, 4.32 for the second.
